Results published in ChEMBL document CHEMBL3596149, “Thermodynamics and kinetic studies in the binding interaction of cyclic naphthalene diimide derivatives with double stranded DNAs” (Bioorg Med Chem, 2015).
Activity calls are given as the source filed them. The calls are words filed in the database; no cut-off is given here.

Legend:
[1] = system: Calf thymus DNA; test: Binding affinity to calf thymus DNA assessed as dissociation constant by stopped flow kinetics assay; format: nucleic-acid assay, Bos taurus
How it was run: (§1)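 Dissociation was SDS-driven and measured by stopped-flow. Equal volumes of 1% SDS and ligand–DNA complex (ligand:bp 1:10) were mixed rapidly. Buffer was 10 mM MES pH 6.25 with 100 mM NaCl and 1 mM EDTA. Absorbance was recorded over time, and k_d was obtained by nonlinear fitting of the trace.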

[2] = system: Calf thymus DNA; test: Binding affinity to calf thymus DNA assessed as change in entropy by thermodynamics analysis; format: nucleic-acid assay; conditions: Bos taurus
How it was run: (§2)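 Binding constants for CT-DNA were obtained by UV-vis titration at 20–27.5°C in 10 mM MES pH 6.25 with 0.1 M NaCl and 1 mM EDTA. ΔH and ΔS were taken from a van't Hoff plot of lnK vs 1/T. ΔG at 25°C came from the Gibbs equation.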

[3] = system: Calf thymus DNA; test: Binding affinity to calf thymus DNA assessed as association constant by stopped flow kinetics assay; format: nucleic-acid assay; conditions: Bos taurus
How it was run: (§3)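 Ligand was mixed with DNA in a stopped-flow instrument, in 10 mM MES pH 6.25 with 0.1 M NaCl and 1 mM EDTA. Ligand to DNA base-pair ratio was 1:10. Absorbance was followed at the ligand maximum (383 nm). Traces were fitted to a single exponential, and apparent rate constants were plotted against DNA concentration.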

[4] = Binding affinity to poly[d(G-C)]2 DNA (unknown origin) assessed as hypochromicity by UV-vis titration method
How it was run: (§4)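 Titration was the same as the UV-vis binding titration: 6.7 µM ligand, 10 mM MES pH 6.25, 100 mM NaCl, 1 mM EDTA, 25°C. Hypochromicity was calculated as H% = (A383 free − A383 bound)/A383 free × 100.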

[5] = Binding affinity to poly[d(A-T)]2 DNA (unknown origin) assessed as hypochromicity by UV-vis titration method; how it was run: as §4
[6] = Binding affinity to poly[d(G-C)]2 DNA (unknown origin) assessed as dissociation constant by stopped flow kinetics assay; how it was run: as §1
[7] = Binding affinity to poly[d(A-T)]2 DNA (unknown origin) assessed as association constant by stopped flow kinetics assay; how it was run: as §3
[8] = system: Calf thymus DNA; test: Binding affinity to calf thymus DNA assessed as change in free energy at 25 degC by thermodynamics analysis; format: nucleic-acid assay; conditions: Bos taurus; how it was run: as §2
[9] = Binding affinity to poly[d(A-T)]2 DNA (unknown origin) assessed as dissociation constant by stopped flow kinetics assay; how it was run: as §1
[10] = system: Calf thymus DNA; test: Binding affinity to calf thymus DNA assessed as change in enthalpy by thermodynamics analysis; format: nucleic-acid assay; conditions: Bos taurus; how it was run: as §2
[11] = system: Calf thymus DNA; test: Binding affinity to calf thymus DNA assessed as hypochromicity by UV-vis titration method; format: nucleic-acid assay; conditions: Bos taurus; how it was run: as §4
[12] = Binding affinity to poly[d(G-C)]2 DNA (unknown origin) assessed as association constant by stopped flow kinetics assay; how it was run: as §3
[13] = system: Calf thymus DNA; test: Binding affinity to calf thymus DNA assessed as delta(logK)/delta(log[Na+]) ratio at 0.05 to 0.125 M NaCl by UV-vis titration method; format: nucleic-acid assay; conditions: Bos taurus
How it was run: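 Binding constants for CT-DNA were measured by UV-vis Scatchard titration in 10 mM MES pH 6.25 with 1 mM EDTA at varied NaCl. The ratio is the slope of log K plotted against −log[Na+].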

[14] = system: Nucleic Acid; test: Induction of DNA intercalation of pUC19 DNA assessed as compound level causing DNA re-supercoiling in presence of topoisomerase-1 incubated for 1 hr at 37 degC by electrophoresis method; format: nucleic-acid assay; conditions: Escherichia coli
How it was run: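 pUC19 (0.25 µg) was preincubated with 5 U topoisomerase I for 5 min at 37°C. Reaction buffer was 35 mM Tris-HCl pH 8.0, 72 mM KCl, 5 mM MgCl2, 5 mM DTT, 5 mM spermidine and 0.1% BSA. Ligand (2.0–50 µM) was then added for 1 h at 37°C. After SDS/proteinase K treatment, extraction and ethanol precipitation, DNA was run on 1% agarose in TAE (18 V, 3.5 h) and GelStar-stained.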

[15] = system: Calf thymus DNA; test: Binding affinity to calf thymus DNA assessed as increase in positive and negative CD bands at 5 to 50 uM at 25 degC by CD spectroscopy; format: nucleic-acid assay; conditions: Bos taurus
How it was run: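 Ligand at 5–50 µM was added to 100 µM/bp CT-DNA in 10 mM MES pH 6.25 with 100 mM NaCl and 1 mM EDTA, at 25°C. CD spectra were recorded, including the induced CD region at 320–400 nm.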

[16] = Selectivity index, ratio of binding constant K for calf thymus DNA to binding constant K for poly[d(G-C)]2 DNA (unknown origin)
How it was run: (§5)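 The ratio uses binding constants from UV-vis Scatchard/McGhee–von Hippel titrations. Conditions were 6.7 µM ligand, 25°C, 10 mM MES pH 6.25, 100 mM NaCl, 1 mM EDTA.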

[17] = Selectivity index, ratio of binding constant K for poly[d(A-T)]2 DNA (unknown origin) to binding constant K for poly[d(G-C)]2 DNA (unknown origin); how it was run: as §5

Compound | Kd [1] [s⁻¹] | deltaS [2] [kcal/mol] | K [3] [M⁻¹ s⁻¹] | Activity [4] [%] | Activity [5] [%] | Kd [6] [s⁻¹] | K [7] [M⁻¹ s⁻¹] | deltaG [8] [kcal/mol] | Kd [9] [s⁻¹] | deltaH [10] [kcal/mol] | Activity [11] [%] | K [12] [M⁻¹ s⁻¹] | Ratio [13] | Activity [14] [µM] | Activity [15] | Selectivity Index [16] | Selectivity Index [17]
CN(C)CCCN1C(=O)c2ccc3c4c(ccc(c24)C1=O)C(=O)N(CCCN(C)C)C3=O | 1.1 | 0.003 | 120000 | 61 | 60 | 0.3 | 260000 | -7.6 | 2.6 | -6.7 | 62 | 84000 | 0.83 |  |  |  | 
CN1CCCNC(=O)c2ccc(cc2)C(=O)NCCCN(C)CCCN2C(=O)c3ccc4c5c(ccc(c35)C2=O)C(=O)N(CCC1)C4=O | 1.1 | 0.054 | 120000 | 61 | 49 | 1 | 32000 | -7 | 4.2 | 9.2 | 60 | 26000 | 0.74 | 10 | Active |  | 
O=C1NCCCN2CCN(CCCN3C(=O)c4ccc5c6c(ccc(c46)C3=O)C(=O)N(CCCN3CCN(CCCNC(=O)c4ccc1cc4)CC3)C5=O)CC2 | 0.1 | 0.053 | 60000 | 61 | 47 | 0.003 | 120000 | -8 | 0.15 | 7.8 | 60 | 34000 | 0.72 | 2 |  | 9 | 9
